Source: PubChem (The Scripps Research Institute Molecular Screening Center)
Shown are actives, neighbours in structure and some others; about 2.7% of the full set was active somewhere.
PAFAH1B2 FP inh – inhibitors of human PAFAH1B2 | recombinant PAFAH1B2, FP-rhodamine activity probe, fluorescence polarization | inhibition, % at 3.39 µM | hit rate 1.2% among 340,000;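 active means inhibition above the mean of all tested compounds plus 3 SD, cut at about 24% in these data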;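 further: 0% = enzyme with DMSO and 100% = wells lacking PAFAH1B2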
Target sequence (P68402 whole entry, looked up): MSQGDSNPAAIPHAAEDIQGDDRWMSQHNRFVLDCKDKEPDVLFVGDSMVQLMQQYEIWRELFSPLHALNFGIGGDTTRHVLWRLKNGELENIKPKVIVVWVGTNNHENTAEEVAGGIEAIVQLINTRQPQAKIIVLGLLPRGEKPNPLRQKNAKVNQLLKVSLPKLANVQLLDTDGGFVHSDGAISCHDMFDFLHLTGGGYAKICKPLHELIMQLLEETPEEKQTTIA
PAFAH2 inh – inhibitors of human PAFAH2. AID 492956. Q99487. hit rate 0.99% among 340,000. recombinant PAFAH2, FP-rhodamine activity probe, fluorescence polarization. inhibition, % at 3.39 µM;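 active means inhibition above the mean over all tested compounds plus 3 SD, cut at about 30% in these data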;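 further: inhibitors block probe labeling of enzyme so polarization drops; 0% = enzyme with DMSO and 100% = wells lacking PAFAH2 protein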
pPAFAH inh – inhibitors of human plasma PAF acetylhydrolase (pPAFAH). hit rate 1.5% among 330,000. recombinant pPAFAH, FP-rhodamine probe fluorescence polarization. inhibition, % at 3.39 µM. Q13093;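 active means inhibition above the mean inhibition across the screen plus 3 SD, cut at about 25% in these data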;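 further: inhibitors block binding of the rhodamine activity-based probe so polarization drops; 0% = enzyme with DMSO and 100% = wells lacking pPAFAH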
RBBP9 inh – blocks human serine hydrolase RBBP9. O75884. hit rate 0.2% among 220,000. recombinant RBBP9, FP-Rh probe fluorescence polarization. inhibition, % at 7.94 µM;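 active means inhibition above the campaign mean of all tested compounds plus 3 SD, cut at about 14% in these data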;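 further: plate controls were DMSO wells with RBBP9 for no effect and wells lacking RBBP9 protein for full effect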
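Measured by – fluorescence polarization · Test system – RBBP9 protein · Input – 2.5 µM RBBP9 dispensing solution, before mixing · Measure – percent inhibition from mP, scaled between DMSO and no-protein wells · Benchmarks – DMSO-treated enzyme wells and wells lacking RBBP9 · Times – preincubation 30 min plus labeling 45 min at 25 °C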
PAFAH1B3 FP inh – PAFAH1B3 (human) inhibition; Q15102; recombinant PAFAH1B3, FP-rhodamine probe, fluorescence polarization; inhibition, % at 3.39 µM; hit rate 0.28% among 340,000; AID 492972;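 active means inhibition above the screen-wide average of all tested compounds plus 3 SD, cut at about 25% in these data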;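 further: 0% = enzyme with DMSO only and 100% = wells lacking PAFAH1B3 protein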
Target sequence (Q15102 whole entry, looked up): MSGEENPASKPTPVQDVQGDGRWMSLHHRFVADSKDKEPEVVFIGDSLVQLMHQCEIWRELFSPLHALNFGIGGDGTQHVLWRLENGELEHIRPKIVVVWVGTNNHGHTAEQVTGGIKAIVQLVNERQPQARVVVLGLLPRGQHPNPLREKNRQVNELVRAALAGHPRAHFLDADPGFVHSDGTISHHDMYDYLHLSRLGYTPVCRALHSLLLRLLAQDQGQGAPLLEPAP
PAFAH2 confirm – confirmation of human PAFAH2 inhibitors | shares compounds with PAFAH2 inh | recombinant PAFAH2, FP-rhodamine activity probe, fluorescence polarization | inhibition, % at 3.39 µM | hit rate 65% among 2,300 | AID 493030;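 active means mean inhibition over three repeats above a set limit taken from the earlier primary screen, cut at about 30% in these data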;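 further: inhibitor blocks binding of rhodamine activity probe so polarization falls; 0% = enzyme with DMSO and 100% = wells lacking PAFAH2 protein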
An asterisk follows results filed as active; . = no result given.

SMILES	PAFAH1B2 FP inh	PAFAH2 inh	pPAFAH inh	RBBP9 inh	PAFAH1B3 FP inh	PAFAH2 confirm
COc1ccc(Cl)cc1NS(=O)(=O)c1ccc(OC)c(OC)c1	3	7	-1	-1	4	.
CCOc1cc(N2CCOCC2)c(OCC)cc1NC(=O)COc1ccc2ccc(=O)oc2c1	.	.	4	-3	.	.
COc1ccc(S(=O)(=O)N(C)CC(=O)N2CCCC2)cc1OC	5	-3	0	.	1	.
CCN(CC)S(=O)(=O)c1cccc(-n2c(O)c(C=Nc3ccccc3C(=O)O)c3ccccc3c2=O)c1	3	89*	10	-6	0	73*
O=C(OCC(=O)N1CCc2ccccc21)c1ccccc1	1	47*	1	-6	0	38*
CC(=O)c1c(C)[nH]c(C(=O)OCC(=O)N2CCN(S(=O)(=O)c3ccc(C)cc3)CC2)c1C	3	0	5	.	15	.
O=C(NC1CCCCC1)c1cccc(S(=O)(=O)N2CCCCC2)c1	9	-1	4	.	5	.
O=C(COC(=O)C12CC3CC(CC(O)(C3)C1)C2)Nc1ccc(Br)cc1F	0	30*	1	.	4	13
Cc1c(S(=O)(=O)NC2CCCCCC2)c(=O)n(C)c(=O)n1C	5	2	2	.	7	.
Nc1cc2c(cc1[N+](=O)[O-])OCCOCCOCCO2	5	3	2	-2	14	.
COc1ccccc1/C=C/C(=O)OCC(=O)N1c2ccccc2CC1C (stereo not given)	-1	34*	-1	.	-2	12
O=C(COC(=O)C12CC3CC(CC(C3)C1)C2)Nc1ccccc1F	11	40*	11	-8	12	29
CCOc1cc(C(=O)OCC(=O)NC(C)c2ccccc2)ccc1OCC(=O)N1CCOCC1 (stereo not given)	8	92*	6	-8	1	71*
Cc1cc(C)cc(NC(=O)CSc2nc3c(c(=O)[nH]2)CN(Cc2ccc(F)cc2)CC3)c1	9	31*	6	-6	4	17
C/C=C/C(=O)OCC(=O)Nc1ccccc1Br	-4	33*	3	2	20	20
O=C(COC(=O)c1cccs1)Nc1cc(S(=O)(=O)N2CCOCC2)ccc1Cl	2	53*	1	-1	-2	38*
O=C(ON=C1CCN(S(=O)(=O)c2ccccc2)CC1)c1ccc(F)cc1	9	87*	7	-3	5	84*
Cc1cc2occ(CC(=O)N(C)CC(=O)Nc3cccc(F)c3)c2cc1C	-2	1	5	.	5	.
O=C1N[C@@H](Cc2ccccc2)C(=O)N2[C@@H]1C[C@@]1(Br)c3ccccc3N(S(=O)(=O)c3ccccc3)[C@@H]21	3	3	8	.	-4	.
COc1ccccc1N1CCN(C(=O)c2ccc3nc(-c4ccco4)c(-c4ccco4)nc3c2)CC1	4	10	11	-1	3	.
Cc1nn(-c2ccc(C(=O)N3CCN(S(=O)(=O)c4ccccc4C(F)(F)F)CC3)cc2)c(C)c1Cl	-1	8	0	.	3	.
CC(C)=CC(=O)OCC(=O)Nc1ccccc1Cl	6	51*	8	-3	5	40*
CCOc1ncccc1C(=O)Nc1cc2c(cc1Br)OCCO2	-4	-3	-3	.	3	.
CCOc1ccc(N(CC)C(=O)COc2cc(=O)n(CC)c3ccccc23)cc1	2	-2	12	2	5	.
O=C(COc1ccc(Cl)cc1)Nc1cccc(-c2ccc(N3CCOCC3)nn2)c1	4	1	5	.	3	.
SMILES	PAFAH1B2 FP inh	PAFAH2 inh	pPAFAH inh	RBBP9 inh	PAFAH1B3 FP inh	PAFAH2 confirm
CC(=O)c1ccc(S(=O)(=O)N2CCN(C(=O)c3ccc(-n4nc(C)c(Cl)c4C)cc3)CC2)cc1	-7	50*	-2	.	2	43*
CN(C(=O)c1ccccc1C(=O)OCC(=O)Nc1ccc(OC(F)F)cc1)c1ccccc1	-3	65*	15	.	3	56*
O=C(COC(=O)C1=COCCO1)Nc1c(F)cccc1F	1	9	-2	.	2	.
CC(C)(C)C1CCC(=NOC(=O)c2ccc(F)cc2)CC1 (stereo not given)	5	81*	5	-8	6	84*
Cc1ccc(C(=O)O/N=C(/c2nonc2N)N(C)C)cc1	0	51*	21	-10	8	41*
COc1cc(/C=C/C(=O)OCC(=O)NCc2ccco2)ccc1OCC#N	2	44*	5	-6	14	37*
COc1ccc(/C=C/C(=O)OCC(=O)NCCc2ccccc2)c(OC)c1	-2	76*	17	.	5	60*
CCOc1cc(C(=S)N2CCOCC2)cc(Br)c1OS(=O)(=O)c1ccccc1	1	-1	4	.	8	.
Cc1cccc(N2C(S)=C(C#N)C(=O)NC2c2ccco2)c1 (stereo not given)	3	11	6	-4	6	.
